Laboratory results as given in ChEMBL document CHEMBL4052819 (2017).
In brackets after ≈: the same amount, converted by molar mass. Non-standard residues stand in square brackets, D forms with d. Residues, ends and D or L forms follow the SMILES beside them. *: point of attachment. Heptanoyl = CCCCCCC(=O)*; Octanoyl = CCCCCCCC(=O)*; Dab = NCC[C@H](N)C(=O)O; Hexanoyl = CCCCCC(=O)*

How the values were obtained:
[1] = tested on: Enterococcus faecium; assay: Antibacterial activity against Enterococcus faecium ATCC 19434 after 18 to 20 hrs by broth microdilution method; assay type: functional
How it was run: (§1)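 Broth microdilution in tryptic soy broth: 2-fold dilutions mixed 1:1 with ~1.5 × 10^5 CFU/mL inoculum, final 0.5–32 μg/mL; 37 °C, 18–20 h. MIC taken as lowest concentration giving no visible growth. At least three independent experiments, one replicate each.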

[2] = tested on: Pseudomonas aeruginosa; assay: Antibacterial activity against Pseudomonas aeruginosa ATCC 27853 after 18 to 20 hrs by broth microdilution method; assay type: functional; how it was run: as §1
[3] = tested on: Staphylococcus aureus; assay: Antibacterial activity against Staphylococcus aureus ATCC 29213 after 18 to 20 hrs by broth microdilution method; assay type: functional; how it was run: as §1
[4] = tested on: Klebsiella pneumoniae; assay: Antibacterial activity against Klebsiella pneumoniae ATCC 13883 after 18 to 20 hrs by broth microdilution method; assay type: functional
[5] = tested on: Acinetobacter baumannii; assay: Antibacterial activity against Acinetobacter baumannii ATCC 19606 after 18 to 20 hrs by broth microdilution method; assay type: functional; settings: ATCC 19606 = CIP 70.34 = JCM 6841
[6] = tested on: Escherichia coli; assay: Antibacterial activity against Escherichia coli ATCC 25922 after 18 to 20 hrs by broth microdilution method; assay type: functional; how it was run: as §1
[7] = tested on: Staphylococcus aureus; assay: Antibacterial activity against methicillin-resistant Staphylococcus aureus ATCC 43300 after 18 to 20 hrs by broth microdilution method; assay type: functional
How it was run: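 Broth microdilution in tryptic soy broth: 2-fold dilutions mixed 1:1 with ~1.5 × 10^5 CFU/mL bacterial suspension in TSB, final 0.5–32 μg/mL, 37 °C for 18–20 h. MIC = lowest concentration with no visible growth. At least three independent experiments, one replicate each.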

[8] = tested on: Staphylococcus aureus; assay: Bactericidal activity against methicillin-resistant Staphylococcus aureus ATCC 43300; assay type: functional; settings: read-out: MBC99.9
How it was run: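 MBC taken at the end of the MIC test: 50 μL from each well without visible growth plated on tryptic soy agar. MBC = lowest concentration giving ≥99.9% reduction in viable cells relative to the initial inoculum. Three independent experiments, one replicate each.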

[9] = tested on: Escherichia coli; assay: Antibacterial activity against Escherichia coli ATCC 25922 after 18 to 20 hrs in presence of 95% serum by broth microdilution method; assay type: functional
How it was run: (§2)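 Same microdilution with human serum as medium: compound 2-fold diluted in 100% serum, mixed 1:1 with 90% serum holding ~1.5 × 10^5 CFU/mL, giving 95% serum and final 0.5–64 μg/mL. MIC read as no visible growth after incubation as for the broth test.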

[10] = tested on: Pseudomonas aeruginosa; assay: Bactericidal activity against Pseudomonas aeruginosa ATCC 27853; assay type: functional; settings: read-out: MBC99.9
How it was run: (§3)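 MBC from MIC plates at end point: 50 μL from each well with no visible growth plated on tryptic soy agar and counted. MBC taken as lowest concentration giving ≥99.9% fall in viable count relative to initial inoculum. Three independent experiments, one replicate each.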

[11] = tested on: Enterococcus faecium; assay: Bactericidal activity against Enterococcus faecium ATCC 19434; assay type: functional; settings: read-out: MBC99.9; how it was run: as §3
[12] = tested on: Escherichia coli; assay: Bactericidal activity against Escherichia coli ATCC 25922; assay type: functional; settings: read-out: MBC99.9; how it was run: as §3
[13] = tested on: Klebsiella pneumoniae; assay: Bactericidal activity against Klebsiella pneumoniae ATCC 13883; assay type: functional; settings: read-out: MBC99.9; how it was run: as §3
[14] = tested on: Staphylococcus aureus; assay: Bactericidal activity against Staphylococcus aureus ATCC 29213; assay type: functional; settings: read-out: MBC99.9; how it was run: as §3
[15] = tested on: Acinetobacter baumannii; assay: Bactericidal activity against Acinetobacter baumannii ATCC 19606; assay type: functional; settings: ATCC 19606 = CIP 70.34 = JCM 6841, read-out: MBC99.9; how it was run: as §3
[16] = tested on: Staphylococcus aureus; assay: Antibacterial activity against Staphylococcus aureus ATCC 29213 after 18 to 20 hrs in presence of 95% serum by broth microdilution method; assay type: functional; how it was run: as §2
[17] = tested on: Acinetobacter baumannii; assay: Potentiation of rifampicin-mediated antibacterial activity against Acinetobacter baumannii ATCC 19606 assessed as rifampicin MIC at 2 ug/ml by checkerboard method (reference value: 16 ug/ml); assay type: functional; settings: ATCC 19606 = CIP 70.34 = JCM 6841
[18] = tested on: Klebsiella pneumoniae; assay: Potentiation of rifampicin-mediated antibacterial activity against Klebsiella pneumoniae ATCC 13883 assessed as decrease in rifampicin MIC at 2 ug/ml by checkerboard method relative to control; assay type: functional
[19] = tested on: Klebsiella pneumoniae; assay: Potentiation of rifampicin-mediated antibacterial activity against Klebsiella pneumoniae ATCC 13883 assessed as rifampicin MIC at 2 ug/ml by checkerboard method (reference value: 16 ug/ml); assay type: functional
[20] = tested on: Acinetobacter baumannii; assay: Potentiation of rifampicin-mediated antibacterial activity against Acinetobacter baumannii ATCC 19606 assessed as decrease in rifampicin MIC at 4 ug/ml by checkerboard method relative to control; assay type: functional, ATCC 19606 = CIP 70.34 = JCM 6841

Structure (SMILES) | MIC [1] | MIC [2] | MIC [3] | MIC [4] | MIC [5] | MIC [6] | MIC [7] | MBC [8] | MIC [9] | MBC [10] | MBC [11] | MBC [12] | MBC [13] | MBC [14] | MBC [15] | MIC [16] | MIC [17] | fold change (FC) [18] | MIC [19] | fold change (FC) [20]
CCCCCCC(=O)N[C@@H](CCN)C(=O)N[C@@H](Cc1ccccc1)C(=O)N[C@@H](CCN)C(=O)N[C@H](Cc1ccccc1)C(=O)N[C@@H](CC(C)C)C(=O)N[C@@H](CCN)C(=O)N[C@@H](C(=O)N[C@@H](CC(C)C)C(=O)N[C@@H](CO)C(N)=O)C(C)C (Heptanoyl-[Dab]F[Dab][dF]L[Dab][dV]LS-NH2) | > 32 µg/mL | 2 to 4 µg/mL (≈ 1.76 to 3.52 µM) | ≥ 32 µg/mL | 8 µg/mL (≈ 7.04 µM) | 32 µg/mL (≈ 28.2 µM) | 1 to 4 µg/mL (≈ 0.88 to 3.52 µM) | 32 µg/mL (≈ 28.2 µM) | – | – | – | – | – | – | – | – | – | – | – | – | –
CCCCCCC(=O)N[C@@H](CCN)C(=O)N[C@H](C(=O)N[C@@H](CCN)C(=O)N[C@H](Cc1ccccc1)C(=O)N[C@@H](CC(C)C)C(=O)N[C@@H](CCN)C(=O)N[C@H](CC(C)C)C(=O)N[C@@H](CC(C)C)C(=O)N[C@@H](CO)C(N)=O)[C@@H](C)CC (Heptanoyl-[Dab]I[Dab][dF]L[Dab][dL]LS-NH2) | 8 to 16 µg/mL (≈ 7.17 to 14.3 µM) | 2 to 4 µg/mL (≈ 1.79 to 3.58 µM) | 16 to 32 µg/mL (≈ 14.3 to 28.7 µM) | 4 µg/mL (≈ 3.58 µM) | 8 to 16 µg/mL (≈ 7.17 to 14.3 µM) | 1 to 4 µg/mL (≈ 0.896 to 3.58 µM) | 16 µg/mL (≈ 14.3 µM) | 16 to 32 µg/mL (≈ 14.3 to 28.7 µM) | 16 µg/mL | 8 to 16 µg/mL (≈ 7.17 to 14.3 µM) | 16 µg/mL (≈ 14.3 µM) | 16 µg/mL (≈ 14.3 µM) | 8 µg/mL (≈ 7.17 µM) | 16 to 32 µg/mL (≈ 14.3 to 28.7 µM) | 16 µg/mL (≈ 14.3 µM) | 32 µg/mL | – | – | – | –
CCCCCCC(=O)N[C@@H](CCN)C(=O)N[C@H](C(=O)N[C@@H](CCN)C(=O)N[C@H](Cc1ccccc1)C(=O)N[C@@H](CC(C)C)C(=O)N[C@@H](CCN)C(=O)N[C@@H](C(=O)N[C@@H](CC(C)C)C(=O)N[C@@H](CO)C(N)=O)C(C)C)[C@@H](C)CC (Heptanoyl-[Dab]I[Dab][dF]L[Dab][dV]LS-NH2) | > 32 µg/mL | 4 µg/mL (≈ 3.63 µM) | > 32 µg/mL | 32 µg/mL (≈ 29 µM) | > 32 µg/mL | 4 µg/mL (≈ 3.63 µM) | > 32 µg/mL | – | – | – | – | – | – | – | – | – | 0.0078 µg/mL | >=8192 | 0.0039 µg/mL | 4096
CCCCCCC(=O)N[C@@H](CCN)C(=O)N[C@H](C(=O)N[C@@H](CCN)C(=O)N[C@H](Cc1ccccc1)C(=O)N[C@@H](CC(C)C)C(=O)N[C@@H](CCN)C(=O)N[C@@H](C(=O)N[C@@H](CC(C)C)C(=O)N[C@@H](CO)C(N)=O)C(C)C)C(C)C (Heptanoyl-[Dab]V[Dab][dF]L[Dab][dV]LS-NH2) | > 32 µg/mL | 16 µg/mL (≈ 14.7 µM) | > 32 µg/mL | > 32 µg/mL | > 32 µg/mL | 16 µg/mL (≈ 14.7 µM) | > 32 µg/mL | – | – | – | – | – | – | – | – | – | 0.125 µg/mL | 4096 | 0.0156 µg/mL | 256 - 512
CCCCCC(=O)N[C@@H](CCN)C(=O)N[C@H](C(=O)N[C@@H](CCN)C(=O)N[C@H](Cc1ccccc1)C(=O)N[C@@H](CC(C)C)C(=O)N[C@@H](CCN)C(=O)N[C@@H](C(=O)N[C@@H](CC(C)C)C(=O)N[C@@H](CO)C(N)=O)C(C)C)[C@@H](C)CC (Hexanoyl-[Dab]I[Dab][dF]L[Dab][dV]LS-NH2) | > 32 µg/mL | 8 to 16 µg/mL (≈ 7.35 to 14.7 µM) | > 32 µg/mL | ≥ 32 µg/mL | > 32 µg/mL | 8 to 16 µg/mL (≈ 7.35 to 14.7 µM) | > 32 µg/mL | – | – | – | – | – | – | – | – | – | 0.0078 to 0.0156 µg/mL | 8192 | 0.0039 µg/mL | 4096 - 8192
CCCCCCCC(=O)N[C@@H](CCN)C(=O)N[C@@H](CCN)C(=O)N[C@@H](CCN)C(=O)N[C@H](Cc1ccccc1)C(=O)N[C@@H](CC(C)C)C(=O)N[C@@H](CCN)C(=O)N[C@@H](C(=O)N[C@@H](CC(C)C)C(=O)N[C@@H](CCN)C(N)=O)C(C)C (Octanoyl-[Dab][Dab][Dab][dF]L[Dab][dV]L[Dab]-NH2) | > 32 µg/mL | 16 to 32 µg/mL (≈ 14.3 to 28.7 µM) | ≥ 32 µg/mL | > 32 µg/mL | > 32 µg/mL | > 32 µg/mL | > 32 µg/mL | – | – | – | – | – | – | – | – | – | 0.0312 to 0.0625 µg/mL | 256 | 0.0625 to 0.125 µg/mL | 256 - 512
